Activity calls are given as the source filed them. The rule behind the calls is not given here.
Columns and labels:
[1] = system: Protein cereblon/Cyclin-dependent kinase 2 (Mus musculus); experiment: Protac activity at CDK2/CRBN E3 ligase in mouse HEI-OC1 cells assessed as induction of CDK2 protein degradation at 100 nM measured after 24 hrs by Western blot analysis
[2] = target: von Hippel-Lindau E3 ligase/Cyclin-dependent kinase 2 (Mus musculus); experiment: Protac activity at CDK2/VHL E3 ligase in mouse HEI-OC1 cells assessed as induction of CDK2 protein degradation measured after 24 hrs by Western blot analysis
Danio rerio [3] = species: Danio rerio; experiment: Protection of cisplatin-induced ototoxicity in 5 days post fertilization zebrafish assessed as protection neuromast hair cells at 0.001 to 1 nM measured after 24 hrs by fluorescence microscopy; type: functional, organism-based; conditions: dose upper 1.0 µM, time 5.0 day, in the assay text read “0.001 to 1 µM” for “0.001 to 1 nM”
Summary of the method: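 Zebrafish larvae at 4 dpf pre-exposed 24 h to 0.1 nM–1 μM in E3, then co-incubated 6 h with compound plus cisplatin 400 μM. After 1 h recovery, fish were fixed in 4% PFA and immunostained for otoferlin. Hair cells in otic, middle and opercular neuromasts were counted manually under a 40x fluorescence objective, 6–8 fish per experiment; mean ± SEM.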

Danio rerio [4] = species: Danio rerio; experiment: Protection of kainic acid-induced ototoxicity in 5 days post fertilization zebrafish assessed as protection neuromast hair cells at 5 to 100 nM measured after 24 hrs by fluorescence microscopy; conditions: dose 5-100 nM, time 5.0 day
[5] = target: von Hippel-Lindau disease tumor suppressor/CDK2 (Danio rerio) (UniProt Q7ZWB1+Q68EH9); experiment: PROTAC activity at CDK2/VHL E3 ligase in 5 days post fertilization zebrafish assessed as decrease in CDK2 abundance measured after 24 hrs by immunoblot analysis; conditions: dose 1.0 µM
Summary of the method: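 TuAB zebrafish larvae at 4 dpf, kept in E3 medium (pH 7.2) at 28.5°C, exposed 24 h to 0.1 nM–1 μM in E3 (controls 0.1% DMSO). Fish were collected before any ototoxin. Lysates were run at 20–30 μg protein per lane, probed with anti-CDK2 (1:500) against β-actin, and CDK2 bands quantified from three independent experiments.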

Activity [1] | DC50 [2] [nM] | Activity [5] | SMILES | Activity (Danio rerio [3]) | Activity (Danio rerio [4])
inactive | – | – | O=C1CCC(N2C(=O)c3cccc(NCCOCCOCCOCCn4cc(CO[C@H]5CC[C@H](NC(=O)c6n[nH]cc6NC(=O)c6c(F)cccc6F)CC5)nn4)c3C2=O)C(=O)N1 (stereo partly specified) | – | –
inactive | – | – | Cc1ncc(-c2ccnc(Nc3ccc(S(=O)(=O)CCCc4cn(CCOCCOCCOCCNc5cccc6c5C(=O)N(C5CCC(=O)NC5=O)C6=O)nn4)cc3)n2)n1C(C)C (stereo unspecified) | – | –
– | 100 | Active | Cc1ncsc1-c1ccc(CNC(=O)[C@@H]2C[C@@H](O)CN2C(=O)[C@@H](NC(=O)COCCn2cc(CCCS(=O)(=O)c3ccc(Nc4nccc(-c5cnc(C)n5C(C)C)n4)cc3)nn2)C(C)(C)C)cc1 | Active | Active

Source: ChEMBL document CHEMBL5046223, “AZD5438-PROTAC: A selective CDK2 degrader that protects against cisplatin- and noise-induced hearing loss” (Eur J Med Chem, 2021)
